Source: ChEMBL document CHEMBL1156789, “Design and synthesis of 5,5'-disubstituted aminohydantoins as potent and selective human beta-secretase (BACE1) inhibitors” (J Med Chem, 2010)

What was measured:
[1] = biological target: T1, Beta-secretase 1 (Homo sapiens, UniProt P56817); assay: Inhibition of human BACE1 by FRET based peptide cleavage assay
[2] = species on record: Homo sapiens; assay: Selectivity for human BACE1 over human BACE2
[3] = biological target: T2, Beta-secretase 2 (Homo sapiens, UniProt Q9Y5Z0); assay: Inhibition of human BACE2 by FRET based peptide cleavage assay
T2 sequence (Q9Y5Z0 whole entry): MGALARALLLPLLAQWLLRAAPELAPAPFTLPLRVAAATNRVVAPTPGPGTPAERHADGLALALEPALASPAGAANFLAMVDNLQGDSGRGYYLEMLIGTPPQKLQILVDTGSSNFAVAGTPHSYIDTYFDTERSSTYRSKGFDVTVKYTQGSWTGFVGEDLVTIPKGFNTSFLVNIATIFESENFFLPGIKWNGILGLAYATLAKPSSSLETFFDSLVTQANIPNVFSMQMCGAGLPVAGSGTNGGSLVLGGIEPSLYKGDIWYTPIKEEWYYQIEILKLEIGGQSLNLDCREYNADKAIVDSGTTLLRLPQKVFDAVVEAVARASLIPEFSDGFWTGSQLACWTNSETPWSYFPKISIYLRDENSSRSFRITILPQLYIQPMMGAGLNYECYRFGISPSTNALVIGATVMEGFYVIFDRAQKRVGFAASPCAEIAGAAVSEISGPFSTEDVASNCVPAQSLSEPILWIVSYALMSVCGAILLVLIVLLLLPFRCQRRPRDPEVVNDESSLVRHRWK

[4] = biological target: T3, Cathepsin D (Homo sapiens, UniProt P07339); assay: Inhibition of human cathepsin D by FRET based peptide cleavage assay
[5] = biological target: T1, Beta-secretase 1; assay: Inhibition of BACE1 expressed in CHOK1 cells coexpressing human recombinant wild type APP assessed as blockade of amyloid beta production by ELISA; assay type: cell-based, CHO-K1
[6] = Inhibition of pepsin by FRET based peptide cleavage assay
[7] = biological target: T4, Renin (Homo sapiens, UniProt P00797); assay: Inhibition of human recombinant renin by FRET based peptide cleavage assay
T4 sequence (P00797 whole entry): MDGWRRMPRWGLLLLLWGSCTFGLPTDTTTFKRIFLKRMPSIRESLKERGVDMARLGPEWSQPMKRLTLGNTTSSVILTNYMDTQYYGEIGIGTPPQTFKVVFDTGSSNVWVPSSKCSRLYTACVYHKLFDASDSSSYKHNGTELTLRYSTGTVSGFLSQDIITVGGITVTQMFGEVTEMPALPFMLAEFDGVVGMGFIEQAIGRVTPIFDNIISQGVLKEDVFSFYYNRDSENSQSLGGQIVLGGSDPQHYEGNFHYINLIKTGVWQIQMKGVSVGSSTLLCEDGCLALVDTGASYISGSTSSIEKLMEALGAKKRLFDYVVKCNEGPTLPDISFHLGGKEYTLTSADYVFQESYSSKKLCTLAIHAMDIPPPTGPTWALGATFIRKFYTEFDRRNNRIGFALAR

[8] = Dissociation constant, pKa of the compound; assay type: physicochemical
[9] = biological target: T3, Cathepsin D; assay: Inhibition of human cathepsin D at 100 uM by FRET based peptide cleavage assay
[10] = tested on: Mus musculus; assay: Reduction in amyloid beta 40 level in Tg2576 mouse plasma at 100 mg/kg, po after 8 hrs; assay type: functional; parameters: scale not given: the % may be the effect or the level left
Summary of the method: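 Tg2576 mice received a single acute oral dose. Plasma Aβ40 was measured 8 h after dosing.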

[11] = biological target: T5, Beta-secretase 2 (Homo sapiens) (UniProt Q9Y5Z0); settings: 25 uM
T5 sequence (whole entry): T2 sequence (Q9Y5Z0 whole entry)

T3 sequence (P07339 65-162 limits assumed): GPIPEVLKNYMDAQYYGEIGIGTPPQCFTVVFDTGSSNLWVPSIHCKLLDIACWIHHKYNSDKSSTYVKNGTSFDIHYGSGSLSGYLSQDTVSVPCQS
T3 sequence (P07339 169-412 limits assumed): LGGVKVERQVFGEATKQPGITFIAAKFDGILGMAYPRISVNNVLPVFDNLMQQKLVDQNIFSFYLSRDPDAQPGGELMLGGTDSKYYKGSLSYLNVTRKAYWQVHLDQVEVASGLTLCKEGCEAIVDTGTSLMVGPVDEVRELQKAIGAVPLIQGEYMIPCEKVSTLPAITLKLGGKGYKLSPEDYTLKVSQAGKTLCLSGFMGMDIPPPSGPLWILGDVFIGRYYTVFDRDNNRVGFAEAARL
T1 sequence (P56817 whole entry): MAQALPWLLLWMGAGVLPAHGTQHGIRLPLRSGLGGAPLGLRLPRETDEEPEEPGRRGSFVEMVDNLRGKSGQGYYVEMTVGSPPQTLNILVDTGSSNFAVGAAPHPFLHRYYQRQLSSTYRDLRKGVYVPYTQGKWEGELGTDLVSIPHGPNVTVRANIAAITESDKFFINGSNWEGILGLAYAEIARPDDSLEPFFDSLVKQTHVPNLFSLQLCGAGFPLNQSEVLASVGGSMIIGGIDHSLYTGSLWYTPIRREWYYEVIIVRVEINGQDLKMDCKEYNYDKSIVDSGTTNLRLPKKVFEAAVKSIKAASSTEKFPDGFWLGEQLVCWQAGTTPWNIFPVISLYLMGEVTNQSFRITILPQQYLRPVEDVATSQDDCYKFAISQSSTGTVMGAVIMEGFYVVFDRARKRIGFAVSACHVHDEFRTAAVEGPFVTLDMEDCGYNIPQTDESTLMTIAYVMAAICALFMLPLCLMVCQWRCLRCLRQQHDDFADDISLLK

SMILES	IC50 [1] [µM]	IC50 [3] [µM]	IC50 [4] [µM]	EC50 [5] [µM]	further results
CCc1cc(C2(C34CC5CC(CC(C5)C3)C4)N=C(N)N(C)C2=O)ccc1OC (configuration not stated)	0.28	4.33	14.1	0.76	Ratio IC50 [2]: 20
COc1ccc(C2(c3cccc(-c4cccnc4)c3)N=C(N)N(C)C2=O)cc1C (configuration not stated)					IC50 [6]: 19.6 µM; IC50 [7]: 93.4 µM
CN1C(=O)C(c2ccccc2)(C23CC4CC(CC(C4)C2)C3)N=C1N (configuration not stated)		0.83	27.3		
CN1C(=O)C(c2ccccc2)(c2ccccc2)N=C1N					IC50 [6]: 11.1 µM; IC50 [7]: 9.6 µM; pKa [8]: 5.7; inhibition [9]: 36%
COc1ccc(C2(c3cccc(-c4cccnc4)c3)N=C(N)N(C)C2=O)cc1Cl (configuration not stated)		0.56	6.28		
COc1ccc([C@@]2(c3ccc(F)c(-c4cccnc4F)c3)N=C(N)N(C)C2=O)cc1C		0.81	0.82		Activity [10]: 69%
NC1=NC(c2ccccc2)(c2ccccc2)C(=O)N1		87.2		23.5	inhibition [9]: 13%
CCN1C(=O)C(c2ccccc2)(c2ccccc2)N=C1N		5.16		8.13	inhibition [9]: 33%
COc1ccc(C2(c3ccc(F)c(-c4cncnc4)c3)N=C(N)N(C)C2=O)cc1C (configuration not stated)		2.8	6.7		IC50 [6]: 35.3 µM; IC50 [7]: 57.6 µM
COc1ncccc1-c1cccc(C2(c3ccc(OC(F)(F)F)cc3)N=C(N)N(C)C2=O)c1 (configuration not stated)	0.52	5.99	2.05	2.57	
CCCOc1cc(C2(c3cccc(-c4cccnc4)c3)N=C(N)N(C)C2=O)ccc1OC (configuration not stated)	0.05	0.2	10.1	0.68	
CN1C(=O)C(c2cccc(-c3cccnc3)c2)(c2ccc3c(c2)CCO3)N=C1N (configuration not stated)		1.13	23.9		
CN1C(=O)C(c2ccccc2)(c2ccc(Cl)cc2)N=C1N (configuration not stated)	2.25	1.84	38.2	2.13	
COc1ccc(C2(c3cccc(-c4cncnc4)c3)N=C(N)N(C)C2=O)cc1C (configuration not stated)		1.59	14.3		IC50 [6]: 33.3 µM; IC50 [7]: 42.3 µM
COc1ccc(C2(c3cccc(-c4cccnc4F)c3)N=C(N)N(C)C2=O)cc1C (configuration not stated)				0.11	
CCCCOc1cc(C2(c3cccc(-c4cccnc4)c3)N=C(N)N(C)C2=O)ccc1OC (configuration not stated)	0.05	0.17	8.18	0.67	
NC1=NC(c2ccccc2)(c2ccccc2)C2=NCCCN12					pKa [8]: 7.6
COc1ccc(C2(C34CC5CC(CC(C5)C3)C4)N=C(N)N(C)C2=O)cc1OC (configuration not stated)	0.27	9.59	36.6	0.19	Ratio IC50 [2]: 20
CN1C(=O)[C@](c2ccc(OC(F)(F)F)cc2)(c2ccc(F)c(-c3cncnc3)c2)N=C1N		9.97	11.6		
CN1C(=O)C(c2ccc(OC(F)(F)F)cc2)(c2cccc(-c3cncnc3)c2F)N=C1N (configuration not stated)	1.36	5.04	26.2	2.83	
COc1ccc(C2(c3cccc(-c4cccnc4)c3)N=C(N)N(C)C2=O)cc1C#N (configuration not stated)	0.15	0.55	7.3	4.5	
COc1ccc(C2(c3cccc(-c4cccnc4)c3)N=C(N)N(C)C2=O)cc1OC(C)C (configuration not stated)	0.06	1.84	12.2	0.87	
COc1ccc(C2(c3cccc(-c4cccnc4)c3)N=C(N)N(C)C2=O)cc1F (configuration not stated)	0.05	0.52	5.2	0.42	
COc1ccc([C@]2(C34CC5CC(CC(C5)C3)C4)N=C(N)N(C)C2=O)cc1		0.23	13.4		
COc1ccc(C2(c3cccc(-c4cccnc4)c3)N=C(N)N(C)C2=O)cc1OC (configuration not stated)			23.1		

SMILES	IC50 [1] [µM]	IC50 [3] [µM]	IC50 [4] [µM]	EC50 [5] [µM]	further results
COc1ccc(C2(c3ccc(F)c(-c4cccnc4F)c3)N=C(N)N(C)C2=O)cc1C (configuration not stated)		1.84	2.41		IC50 [6]: 66.3 µM; IC50 [7]: 23.2 µM
COc1ccc([C@]2(c3ccc(F)c(-c4cccnc4F)c3)N=C(N)N(C)C2=O)cc1C		1.64	2.71		
CN1C(=O)C(c2ccccc2)(c2cccc(Cl)c2)N=C1N (configuration not stated)	2.5	0.42	69.2	6.97	
COc1ccc(-c2cccc(C3(c4ccc(OC(F)(F)F)cc4)N=C(N)N(C)C3=O)c2)cn1 (configuration not stated)		2.51	4.43		
CN1C(=O)C(c2cccc(-c3cccnc3)c2)(c2ccc3c(c2)OCCO3)N=C1N (configuration not stated)		0.5	10.9		
CN1C(=O)C(c2ccc(OC(F)(F)F)cc2)(c2ccc(F)c(-c3cncnc3)c2)N=C1N (configuration not stated)		9.69	4.18		
COc1ccc([C@@]2(C34CC5CC(CC(C5)C3)C4)N=C(N)N(C)C2=O)cc1C		73.6	13.1		
COc1ccc(C2(c3cccc(-c4cccnc4)c3)N=C(N)N(C)C2=O)cc1C(F)(F)F (configuration not stated)		1	3.51		
COc1ccc([C@]2(C34CC5CC(CC(C5)C3)C4)N=C(N)N(C)C2=O)cc1C		4.02	9.21		
COc1cccc(C2(c3ccccc3)N=C(N)N(C)C2=O)c1 (configuration not stated)	3.47	1.19		5.9	inhibition [9]: 46%
COc1ccc(C2(c3ccccc3)N=C(N)N(C)C2=O)cc1 (configuration not stated)	3.1	1.72		3.35	inhibition [9]: 3%
CCOc1cc(C2(c3cccc(-c4cccnc4)c3)N=C(N)N(C)C2=O)ccc1OC (configuration not stated)	0.05	0.6	10.3	0.52	
COc1ccc(C2(c3cccc(-c4cccnc4)c3)N=C(N)N(C)C2=O)cc1OC1CCCC1 (configuration not stated)		0.3	8.3		
COc1ccc(C2(C34CC5CC(CC(C5)C3)C4)N=C(N)N(C)C2=O)cc1C (configuration not stated)		6.29	11.1		IC50 [6]: 15 µM; IC50 [7]: 59.5 µM
COc1ccc(C2(c3cccc(-c4cccnc4)c3)N=C(N)N(C)C2=O)cc1C1CCCC1 (configuration not stated)		0.96	1.87		
CN1C(=O)C(c2ccc(OC(F)(F)F)cc2)(c2cc(F)cc(-c3cncnc3)c2)N=C1N (configuration not stated)	0.32	1.26	8.55		IC50 [6]: 35.1 µM; IC50 [7]: 13.8 µM
COc1ccc(C2(c3ccc(C)c(-c4cccnc4)c3)N=C(N)N(C)C2=O)cc1C (configuration not stated)		0.96	2.47		
COc1ccc(C2(c3ccc(C#N)c(-c4cccnc4)c3)N=C(N)N(C)C2=O)cc1C (configuration not stated)	0.63	2.32	2.19	1.75	
COc1ccc(C2(C34CC5CC(CC(C5)C3)C4)N=C(N)N(C)C2=O)cc1 (configuration not stated)		0.68	15.3		IC50 [6]: 14.4 µM; IC50 [7]: 53.3 µM
CN1C(=O)C(c2cccc(-c3cccnc3)c2)(c2ccc3c(c2)OCO3)N=C1N (configuration not stated)		0.54	21.4		
COc1ccc([C@@]2(C34CC5CC(CC(C5)C3)C4)N=C(N)N(C)C2=O)cc1			20.8		inhibition [11]: 50%
CN1C(=O)[C@@](c2ccc(OC(F)(F)F)cc2)(c2ccc(F)c(-c3cncnc3)c2)N=C1N		7.54	2.33		
CCOc1ccc(C2(C34CC5CC(CC(C5)C3)C4)N=C(N)N(C)C2=O)cc1 (configuration not stated)		2.53	11.5		
CN1C(=O)C(c2ccc(OC(F)(F)F)cc2)(C23CC4CC(CC(C4)C2)C3)N=C1N (configuration not stated)		3.87	6.22		
CCCCOc1ccc(C2(C34CC5CC(CC(C5)C3)C4)N=C(N)N(C)C2=O)cc1 (configuration not stated)		5.55	8.4		
